How the values were obtained:
Assay type in all cases: functional
[1] = Growth inhibition of human HOP92 cells at 10 uM after 48 hrs by sulforhodamine B assay; settings: HOP-92, 48 h, read-out: GI
How it was run: (§1)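 Run at NCI on the 60-line panel. Cells grown in RPMI 1640 with 5% FBS and 2 mM L-glutamine, plated at 5000–40,000 cells/well by doubling time, and held 24 h at 37 °C before dosing. Drug (DMSO stock) given at a single final 10 µM in triplicate wells for 48 h. Adherent cells fixed with cold TCA (10% final), suspension cells with 16% TCA. SRB stain read at 515 nm. Percent growth from Tz, C and Ti.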

[2] = Growth inhibition of human UACC257 cells at 10 uM after 48 hrs by sulforhodamine B assay; settings: UACC-257, 48 h, read-out: GI
How it was run: (§2)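 NCI-60 panel, adherent cells grown in RPMI 1640 with 5% FBS and 2 mM L-glutamine, plated at 5000–40,000 cells/well and preincubated 24 h at 37 °C, 5% CO2. 10 µM final compound from DMSO stock, triplicate wells, 48 h. Fixed with cold TCA (10% final, 60 min, 4 °C) and stained with 0.4% SRB. Absorbance read at 515 nm; growth calculated against time-zero and control wells.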

NCI-H23 = assay: Growth inhibition of human NCI-H23 cells at 10 uM after 48 hrs by sulforhodamine B assay; settings: NCI-H23, 48 h, read-out: GI; how it was run: as §1
NCI-H522 = assay: Growth inhibition of human NCI-H522 cells at 10 uM after 48 hrs by sulforhodamine B assay; settings: NCI-H522, 48 h, read-out: GI; how it was run: as §1
MDA-MB-468 = assay: Growth inhibition of human MDA-MB-468 cells at 10 uM after 48 hrs by sulforhodamine B assay; settings: MDA-MB-468, 48 h, read-out: GI; how it was run: as §1
ACHN = assay: Growth inhibition of human ACHN cells at 10 uM after 48 hrs by sulforhodamine B assay; settings: read-out: GI; how it was run: as §1
M14 = assay: Growth inhibition of human M14 cells at 10 uM after 48 hrs by sulforhodamine B assay; settings: M14, 48 h, read-out: GI; how it was run: as §1
[3] = Growth inhibition of human SF268 cells at 10 uM after 48 hrs by sulforhodamine B assay; settings: SF-268, 48 h, read-out: GI; how it was run: as §1
[4] = Growth inhibition of human Caki1 cells at 10 uM after 48 hrs by sulforhodamine B assay; settings: CAKI-1, 48 h, read-out: GI; how it was run: as §1
[5] = Growth inhibition of human PC3 cells at 10 uM after 48 hrs by sulforhodamine B assay; settings: PC-3, 48 h, read-out: GI; how it was run: as §1
[6] = Growth inhibition of human SNB75 cells at 10 uM after 48 hrs by sulforhodamine B assay; settings: SNB-75, 48 h, read-out: GI; how it was run: as §1
[7] = Growth inhibition of human OVCAR5 cells at 10 uM after 48 hrs by sulforhodamine B assay; settings: OVCAR-5, 48 h, read-out: GI; how it was run: as §1
KM12 = assay: Growth inhibition of human KM12 cells at 10 uM after 48 hrs by sulforhodamine B assay; settings: KM12, 48 h, read-out: GI; how it was run: as §1
[8] = Growth inhibition of human HOP62 cells at 10 uM after 48 hrs by sulforhodamine B assay; settings: HOP-62, 48 h, read-out: GI; how it was run: as §1
A549 = assay: Growth inhibition of human A549 cells at 10 uM after 48 hrs by sulforhodamine B assay; settings: A549, 48 h, read-out: GI; how it was run: as §1
[9] = Growth inhibition of human HCT15 cells at 10 uM after 48 hrs by sulforhodamine B assay; settings: HCT-15, 48 h, read-out: GI; how it was run: as §1
[10] = Growth inhibition of human Hs 578T cells at 10 uM after 48 hrs by sulforhodamine B assay; settings: read-out: GI; how it was run: as §1
NCI-H226 = assay: Growth inhibition of human NCI-H226 cells at 10 uM after 48 hrs by sulforhodamine B assay; settings: NCI-H226, 48 h, read-out: GI; how it was run: as §1
[11] = Growth inhibition of human LOXIMVI cells at 10 uM after 48 hrs by sulforhodamine B assay; settings: LOX IMVI, read-out: GI; how it was run: as §1
SK-MEL-28 = assay: Growth inhibition of human SK-MEL-28 cells at 10 uM after 48 hrs by sulforhodamine B assay; settings: SK-MEL-28, 48 h, read-out: GI; how it was run: as §1
[12] = Growth inhibition of human SF539 cells at 10 uM after 48 hrs by sulforhodamine B assay; settings: SF-539, 48 h, read-out: GI; how it was run: as §1
SR = assay: Growth inhibition of human SR cells at 10 uM after 48 hrs by sulforhodamine B assay; settings: read-out: GI
How it was run: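 NCI-60 screen. Cells were grown in RPMI 1640 with 5% FBS and 2 mM L-glutamine, plated at 5000–40,000 cells/well and held 24 h at 37 °C, 5% CO2. Single 10 µM final dose from DMSO stock, triplicate wells, 48 h. Settled cells were fixed with 80% TCA (16% final) and stained with 0.4% SRB. Dye was solubilized in 10 mM Tris and read at 515 nm. Growth was calculated against time-zero and untreated wells.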

[13] = Growth inhibition of human HCT116 cells at 10 uM after 48 hrs by sulforhodamine B assay; settings: HCT-116, 48 h, read-out: GI; how it was run: as §1
[14] = Growth inhibition of human NCI-ADR-RES cells at 10 uM after 48 hrs by sulforhodamine B assay; settings: read-out: GI; how it was run: as §1
SK-MEL-5 = assay: Growth inhibition of human SK-MEL-5 cells at 10 uM after 48 hrs by sulforhodamine B assay; settings: SK-MEL-5, 48 h, read-out: GI; how it was run: as §1
[15] = Growth inhibition of human UACC62 cells at 10 uM after 48 hrs by sulforhodamine B assay; settings: UACC-62, 48 h, read-out: GI; how it was run: as §2
[16] = Growth inhibition of human DU145 cells at 10 uM after 48 hrs by sulforhodamine B assay; settings: DU-145, 48 h, read-out: GI; how it was run: as §1
[17] = Growth inhibition of human SW620 cells at 10 uM after 48 hrs by sulforhodamine B assay; settings: SW-620, 48 h, read-out: GI; how it was run: as §2
[18] = Growth inhibition of human RPMI8226 cells at 10 uM after 48 hrs by sulforhodamine B assay; settings: RPMI-8226, 48 h, read-out: GI; how it was run: as §1
[19] = Growth inhibition of human HCC2998 cells at 10 uM after 48 hrs by sulforhodamine B assay; settings: HCC 2998, 48 h, read-out: GI; how it was run: as §1
NCI-H322M = assay: Growth inhibition of human NCI-H322M cells at 10 uM after 48 hrs by sulforhodamine B assay; settings: read-out: GI; how it was run: as §1
[20] = Growth inhibition of human RXF393 cells at 10 uM after 48 hrs by sulforhodamine B assay; settings: RXF 393, 48 h, read-out: GI; how it was run: as §1
[21] = Growth inhibition of human SF295 cells at 10 uM after 48 hrs by sulforhodamine B assay; settings: SF-295, 48 h, read-out: GI; how it was run: as §1
MDA-MB-435 = assay: Growth inhibition of human MDA-MB-435 cells at 10 uM after 48 hrs by sulforhodamine B assay; settings: MDA-MB-435, 48 h, read-out: GI; how it was run: as §1

Row | SMILES | inhibition of growth at 10 µM [1] [%] | inhibition of growth at 10 µM [2] [%] | inhibition of growth at 10 µM (NCI-H23) [%] | inhibition of growth at 10 µM (NCI-H522) [%] | inhibition of growth at 10 µM (MDA-MB-468) [%] | inhibition of growth at 10 µM (ACHN) [%] | inhibition of growth at 10 µM (M14) [%] | inhibition of growth at 10 µM [3] [%] | inhibition of growth at 10 µM [4] [%] | inhibition of growth at 10 µM [5] [%] | inhibition of growth at 10 µM [6] [%] | inhibition of growth at 10 µM [7] [%] | inhibition of growth at 10 µM (KM12) [%] | inhibition of growth at 10 µM [8] [%] | inhibition of growth at 10 µM (A549) [%] | inhibition of growth at 10 µM [9] [%] | inhibition of growth at 10 µM [10] [%] | inhibition of growth at 10 µM (NCI-H226) [%] | inhibition of growth at 10 µM [11] [%] | inhibition of growth at 10 µM (SK-MEL-28) [%] | further results
1 | COc1ccc(Cc2nnc(Nc3ccc(NC(=O)Nc4ccc(Cl)c(C(F)(F)F)c4)cc3)c3ccccc23)cc1 | < 30 | < 30 | < 30 | 68 | 37 | 50 | 40 | < 30 | < 30 | 45 | 50 | 30 | 51 | < 30 | 48 | 40 | 48 | < 30 | 32 | < 30 | inhibition of growth at 10 µM [12]: < 30%; inhibition of growth at 10 µM (SR): 40%; inhibition of growth at 10 µM [13]: 53%; inhibition of growth at 10 µM [14]: 67%; inhibition of growth at 10 µM (SK-MEL-5): 36%; inhibition of growth at 10 µM [15]: < 30%; inhibition of growth at 10 µM [16]: < 30%; inhibition of growth at 10 µM [17]: < 30%; inhibition of growth at 10 µM [18]: 66%; inhibition of growth at 10 µM [19]: < 30%; inhibition of growth at 10 µM (NCI-H322M): 30%; inhibition of growth at 10 µM [20]: 72%; inhibition of growth at 10 µM [21]: 50%; inhibition of growth at 10 µM (MDA-MB-435): 35%
2 | COc1ccc(Cc2nnc(Nc3ccc(NC(=O)Nc4ccc(C#N)cc4)cc3)c3ccccc23)cc1 | < 30 | < 30 | < 30 | 54 | < 30 | 48 | 35 | < 30 | < 30 | 41 | 57 | < 30 | 37 | 33 | 36 | 36 | 105 | < 30 | 46 | 45 | inhibition of growth at 10 µM [12]: 67%; inhibition of growth at 10 µM (SR): 43%; inhibition of growth at 10 µM [13]: 44%; inhibition of growth at 10 µM [14]: < 30%; inhibition of growth at 10 µM (SK-MEL-5): < 33%; inhibition of growth at 10 µM [15]: < 30%; inhibition of growth at 10 µM [16]: < 30%; inhibition of growth at 10 µM [17]: < 30%; inhibition of growth at 10 µM [18]: 95%; inhibition of growth at 10 µM [19]: < 30%; inhibition of growth at 10 µM (NCI-H322M): < 30%; inhibition of growth at 10 µM [20]: 110%; inhibition of growth at 10 µM [21]: 86%; inhibition of growth at 10 µM (MDA-MB-435): < 30%
3 | COc1ccc(Cc2nnc(Nc3ccc(OC)cc3)c3ccccc23)cc1 | 55 | < 30 | < 30 | < 30 | < 30 | < 30 | < 30 | < 30 | < 30 | < 30 | < 30 | < 30 | < 30 | < 30 | < 30 | < 30 | < 30 | < 30 | < 30 | < 30 | inhibition of growth at 10 µM [12]: < 30%; inhibition of growth at 10 µM (SR): 34%; inhibition of growth at 10 µM [13]: 34%; inhibition of growth at 10 µM [14]: < 30%; inhibition of growth at 10 µM (SK-MEL-5): < 30%; inhibition of growth at 10 µM [15]: 34%; inhibition of growth at 10 µM [16]: < 30%; inhibition of growth at 10 µM [17]: < 30%; inhibition of growth at 10 µM [18]: < 30%; inhibition of growth at 10 µM [19]: < 30%; inhibition of growth at 10 µM (NCI-H322M): < 30%; inhibition of growth at 10 µM [20]: < 30%; inhibition of growth at 10 µM [21]: 30%; inhibition of growth at 10 µM (MDA-MB-435): < 30%
4 | COc1ccc(Cc2nnc(Nc3ccccc3)c3ccccc23)cc1 | 49 | < 30 | < 30 | < 30 | < 30 | < 30 | < 30 | < 30 | < 30 | < 30 | < 30 | < 30 | < 30 | < 30 | < 30 | < 30 | < 30 | < 30 | < 30 | < 30 | inhibition of growth at 10 µM [12]: < 30%; inhibition of growth at 10 µM (SR): 30%; inhibition of growth at 10 µM [13]: < 30%; inhibition of growth at 10 µM [14]: < 30%; inhibition of growth at 10 µM (SK-MEL-5): < 30%; inhibition of growth at 10 µM [15]: < 31%; inhibition of growth at 10 µM [16]: < 30%; inhibition of growth at 10 µM [17]: < 30%; inhibition of growth at 10 µM [18]: 58%; inhibition of growth at 10 µM [19]: < 30%; inhibition of growth at 10 µM (NCI-H322M): < 30%; inhibition of growth at 10 µM [20]: < 30%; inhibition of growth at 10 µM [21]: < 30%; inhibition of growth at 10 µM (MDA-MB-435): < 30%

— ChEMBL document CHEMBL3779892, “Increasing the binding affinity of VEGFR-2 inhibitors by extending their hydrophobic interaction with the active site: Design, synthesis and biological evaluation of 1-substituted-4-(4-methoxybenzyl)phthalazine derivatives” (Eur J Med Chem, 2016)
